Starred links: 1 amine or outer side, 2 acyl side, 3 side chain; linkers in the order of their positions; H or OH if unused. Positions of bridges follow the written chain, without caps; N, C: chain ends. Non-standard residues stand in square brackets, D forms with d. Residues, ends and D or L forms follow the SMILES beside them. No end group written: not given here. *: point of attachment. X1 = NC(=O)CC[C@@H]1NC(=O)[C@H](CO)N=C1N[C@@H](CO)C(=O)*; X2 = NC(=O)C[C@H](N[*:1])c1nc(C(=O)[*:2])cs1; X4 = NC(=O)C[C@H](N[*:1])c1nc(C(=O)[*:2])co1; X3 = O=C(c1csc([C@H](CO)N[*:1])n1)[*:2]
Legend:
[1] = target: Escherichia coli inner membrane transporter SbmA (E. coli) (UniProt P0AFY6); assay: MST
[2] = test system: E. coli ΔsbmA cells (JW0368) expressing SbmA mutants; type: cell-based, Escherichia coli; conditions: for antibiotic sensitivity of cells carrying SbmA Tyr116 mutation: Tyr116 (potential periplasmic gate) mutant
BacA = target: T1, BacA (Rhizobium meliloti, UniProt Q08120); assay: Microscale thermophoresis; type: binding, Sinorhizobium meliloti; conditions: BacA-ND complex; MST
T1 sequence (Q08120 1-420): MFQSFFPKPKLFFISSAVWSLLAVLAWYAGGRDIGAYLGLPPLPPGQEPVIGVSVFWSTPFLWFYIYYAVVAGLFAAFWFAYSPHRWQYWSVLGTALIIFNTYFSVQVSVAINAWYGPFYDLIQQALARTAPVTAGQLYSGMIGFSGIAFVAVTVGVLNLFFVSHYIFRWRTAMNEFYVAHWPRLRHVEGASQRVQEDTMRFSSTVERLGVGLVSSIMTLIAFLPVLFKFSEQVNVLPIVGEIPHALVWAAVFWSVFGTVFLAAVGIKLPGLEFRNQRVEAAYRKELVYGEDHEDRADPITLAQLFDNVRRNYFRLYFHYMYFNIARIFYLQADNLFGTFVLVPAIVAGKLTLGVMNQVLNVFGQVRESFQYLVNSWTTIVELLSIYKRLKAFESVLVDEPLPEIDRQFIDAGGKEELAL
Procedure, shortened: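 Purified protein mixed into DDM-solubilized lipid (7.5 mM lipid, 33 mM DDM) for 30 min at 28°C. Alexa Fluor 647–labeled MSP1E3D1 (S22C/A121C) added, then Amberlite XAD-2 overnight at 28°C, and nanodiscs purified by SEC. Labeled nanodiscs (20 nM) incubated 15 min in the dark with test compound in 20 mM K-Hepes pH 8, 150 mM KCl, 0.005% Tween 20 (DMSO 1.25% final). Kd from a 1:1 fit of the MST signal, three independent measurements.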

cryo-EM structure [3] = target: the molecule itself; assay: cryo-EM structure
cryo-EM structure [4] = target: the molecule itself; assay: cryo-EM structure; remark: listed apart in the source

klebsazolicin (peptide)
Kd [1]: 849 nM

CC(C)C[C@H](NC(=O)CNC(=O)CNC(=O)[C@@H](NC(=O)c1csc([C@H](CC(N)=O)NC(=O)[C@H](C)NC(=O)[C@H](CO)NC(=O)c2coc([C@H](CC(N)=O)NC(=O)[C@H](CO)NC(=O)c3csc([C@H](CO)NC(=O)[C@H](C)NC(=O)c4csc([C@H](CC(N)=O)NC(=O)CNC(=O)[C@@H]5CCCN5C(=O)[C@H](CO)NC5=N[C@@H](CO)C(=O)N[C@H]5CCC(N)=O)n4)n3)n2)n1)[C@@H](C)O)C(=O)O [KLB, klebsazolicin] (X1-PG[X2]A[X3]S[X4]SA[X2]TGGL-OH; C-terminus assumed)
antibiotic sensitivity of cells carrying SbmA Tyr116 mutation [2]: resistant

microcin J25 (GGAGHVPEYFVGIGTPISFYG; lactam N-8; ends not checked; UniProt Q9X2V7 38-58, looked up) [MccJ25]
antibiotic sensitivity of cells carrying SbmA Tyr116 mutation [2]: resistant

bleomycin
Kd (BacA): 19 ± 11 nM
antibiotic sensitivity of cells carrying SbmA Tyr116 mutation [2]: slightly increased sensitivity
antibiotic sensitivity of cells carrying SbmA Tyr368Ala mutant ([2]; Tyr368Ala (first internal gate) mutant): additionally sensitized

B1: Escherichia coli inner membrane transporter SbmA (natural protein, E. coli)
chain: MFKSFFPKPGTFFLSAFVWALIAVIFWQAGGGDWVARITGASGQIPISAARFWSLDFLIFYAYYIVCVGLFALFWFIYSPHRWQYWSILGTALIIFVTWFLVEVGVAVNAWYAPFYDLIQTALSSPHKVTIEQFYREVGVFLGIALIAVVISVLNNFFVSHYVFRWRTAMNEYYMANWQQLRHIEGAAQRVQEDTMRFASTLENMGVSFINAIMTLIAFLPVLVTLSAHVPELPIIGHIPYGLVIAAIVWSLMGTGLLAVVGIKLPGLEFKNQRVEAAYRKELVYGEDDATRATPPTVRELFSAVRKNYFRLYFHYMYFNIARILYLQVDNVFGLFLLFPSIVAGTITLGLMTQITNVFGQVRGAFQYLINSWTTLVELMSIYKRLRSFEHELDGDKIQEVTHTLS
stoichiometry N (cryo-EM structure [3]): 2

B2: BacA from Sinorhizobium meliloti (natural protein, S. meliloti, UniProt Q08120 1-420, looked up)
chain: MFQSFFPKPKLFFISSAVWSLLAVLAWYAGGRDIGAYLGLPPLPPGQEPVIGVSVFWSTPFLWFYIYYAVVAGLFAAFWFAYSPHRWQYWSVLGTALIIFNTYFSVQVSVAINAWYGPFYDLIQQALARTAPVTAGQLYSGMIGFSGIAFVAVTVGVLNLFFVSHYIFRWRTAMNEFYVAHWPRLRHVEGASQRVQEDTMRFSSTVERLGVGLVSSIMTLIAFLPVLFKFSEQVNVLPIVGEIPHALVWAAVFWSVFGTVFLAAVGIKLPGLEFRNQRVEAAYRKELVYGEDHEDRADPITLAQLFDNVRRNYFRLYFHYMYFNIARIFYLQADNLFGTFVLVPAIVAGKLTLGVMNQVLNVFGQVRESFQYLVNSWTTIVELLSIYKRLKAFESVLVDEPLPEIDRQFIDAGGKEELAL
binding result (cryo-EM structure [4]): binds

— PMC8442886 (Science Advances, 2021)
